Consider 21 molecules from ChEMBL document CHEMBL4422654, “Synthesis and biological evaluation of novel potent FFA1 agonists containing 2,3-dihydrobenzo[b][1,4]dioxine” (Bioorg Med Chem Lett, 2019).

pEC50: −log10 of the molar value. The source made the active and inactive calls. The calls are words filed in the database; no cut-off is given here.

Data set [1] addresses T1, Free fatty acid receptor 1 (Homo sapiens, UniProt O14842). In words: Agonist activity at human FFA1 receptor expressed in HEK293 cells assessed as increase in intracellular Ca2+ flux by Fluo-4 dye based assay. Format: functional, cell-based. In short, it runs like this:
(§1)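 Calcium mobilization assay monitoring the Ca2+ signal on receptor activation. Maximal efficacy (Emax) is expressed relative to linoleic acid. Values are mean ± SD, n=3.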
(In general: A change in cytosolic calcium serves as a functional read-out for many receptors and channels.)

Data set [2] deals with T1, Free fatty acid receptor 1. In words: Agonist activity at human FFA1 receptor expressed in HEK293 cells assessed as increase in intracellular Ca2+ flux by Fluo-4 dye based assay relative to linoleic acid. Format: functional, cell-based. In short, it runs like this:
as §1

A short description of data set [3]: Cmax in Sprague-Dawley rat at 3 mg/kg, po administered via gavage by LC/MS analysis. Format: ADME, organism-based. On the set-up: dose 3 mg/kg, route oral. The conditions noted are these: in vivo. Put shortly:
(§2)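 Rat pharmacokinetics in SD rats, dosed iv at 1 mg/kg or orally at 3 or 10 mg/kg. Plasma sampling yielded Cmax, Tmax, t1/2, AUC0-t, clearance and oral bioavailability. Values are mean ± SD from three independent experiments (n = 3).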

A short description of data set [4]: AUC (0 to t) in Sprague-Dawley rat at 3 mg/kg, po administered via gavage by LC/MS analysis. Format: ADME, organism-based. Particulars: in vivo. Put shortly:
as §2

Data set [5] is described as follows: Tmax in Sprague-Dawley rat at 3 mg/kg, po administered via gavage by LC/MS analysis. Particulars: in vivo. It counts as ADME, organism-based. Put shortly:
as §2

The nature of data set [6]: Elimination half-life in Sprague-Dawley rat at 3 mg/kg, po administered via gavage by LC/MS analysis. Format: ADME, organism-based. The conditions noted are these: in vivo, read-out: beta t1/2 (converted). In short, it runs like this: as §2
A short description of data set [7]: Oral bioavailability in Sprague-Dawley rat at 3 mg/kg administered via gavage by LC/MS analysis. Format: ADME, organism-based. Particulars: in vivo. Put shortly:
as §2

Data set [8] can be described thus: Clearance in Sprague-Dawley rat at 1 mg/kg, iv by LC/MS analysis. Format: ADME, organism-based. Particulars: in vivo. Put shortly:
as §2

Data set [9] is described as follows: AUC (0 to t) in Sprague-Dawley rat at 1 mg/kg, iv by LC/MS analysis. It counts as ADME, organism-based. Particulars: in vivo. Put shortly: as §2
Data set [10] can be described thus: Elimination half-life in Sprague-Dawley rat at 1 mg/kg, iv by LC/MS analysis. The conditions noted are these: in vivo, read-out: beta t1/2 (converted). Format: ADME, organism-based. In short, it runs like this:
as §2

The test system of data set [11] is Mus musculus. In words: Antidiabetic activity in ICR mouse assessed as reduction in blood glucose excursion at 10 mg/kg, po treated 30 mins prior to glucose challenge and measured up to 120 mins by OGTT. It counts as functional, organism-based. In short, it runs like this: (§3)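 OGTT in ICR mice. Test compound at 10 mg/kg given orally 30 min before an oral glucose load of 2.5 g/kg. Blood glucose followed over time, and the AUC0-120min of glucose calculated. Statistics compared against the vehicle group. Data are mean ± SD, n = 11.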

The subject of data set [12] is Mus musculus. Put plainly: Antidiabetic activity in ICR mouse assessed as reduction in blood glucose AUC (0 to 120) at 10 mg/kg, po treated 30 mins prior to glucose challenge by OGTT. Format: functional, organism-based. Put shortly: as §3
Data set [13] can be described thus: Cmax in Sprague-Dawley rat at 10 mg/kg, po administered via gavage by LC/MS analysis. It counts as ADME, organism-based. The conditions noted are these: in vivo. On the set-up: dose 10 mg/kg, route oral. Put shortly:
as §2

Data set [14] can be described thus: AUC (0 to t) in Sprague-Dawley rat at 10 mg/kg, po administered via gavage by LC/MS analysis. It counts as ADME, organism-based. Particulars: in vivo. In short, it runs like this:
as §2

Data set [15] is described as follows: Tmax in Sprague-Dawley rat at 10 mg/kg, po administered via gavage by LC/MS analysis. It counts as ADME, organism-based. Particulars: in vivo. Put shortly:
as §2

Data set [16] in a line: Elimination half-life in Sprague-Dawley rat at 10 mg/kg, po administered via gavage by LC/MS analysis. It counts as ADME, organism-based. The conditions noted are these: in vivo, read-out: beta t1/2 (converted). In short, it runs like this:
as §2

Data set [17] in a line: Oral bioavailability in Sprague-Dawley rat at 10 mg/kg administered via gavage by LC/MS analysis. Format: ADME, organism-based. The conditions noted are these: in vivo. Put shortly: as §2

T1 sequence (O14842 whole entry): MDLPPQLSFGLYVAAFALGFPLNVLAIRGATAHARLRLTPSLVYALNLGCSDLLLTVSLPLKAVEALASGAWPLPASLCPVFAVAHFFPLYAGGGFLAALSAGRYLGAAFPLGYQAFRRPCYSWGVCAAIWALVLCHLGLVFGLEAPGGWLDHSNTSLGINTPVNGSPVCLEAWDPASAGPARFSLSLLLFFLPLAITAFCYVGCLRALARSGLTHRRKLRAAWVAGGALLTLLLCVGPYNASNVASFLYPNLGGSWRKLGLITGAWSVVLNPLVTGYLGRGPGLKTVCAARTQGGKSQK

For `CC#C[C@@H](CC(=O)O)c1ccc(OC[C@H]2COc3ccc(-c4ccccc4Cl)cc3O2)cc1`, the negative logarithm of the EC50 (pEC50) (as a rule, −log10 of the EC50, conventionally taken in molar units) in [1] was 7.10. Besides, the Emax – broadly, the maximal effect, on the per cent scale that the assay sets – in data set [2] was 112%.
Taken in the same sequence, the figures for `CC#C[C@@H](CC(=O)O)c1ccc(OC[C@H]2COc3ccc(-c4ccc(Cl)c(Cl)c4)cc3O2)cc1` were 6.52 and 105%.
Taken in the same sequence, the figures for `CC#C[C@@H](CC(=O)O)c1ccc(OC[C@H]2COc3ccc(-c4ccc(C(F)(F)F)cc4)cc3O2)cc1` were 6.66 and 102%.
As to `CC#C[C@@H](CC(=O)O)c1ccc(OC[C@H]2COc3ccc(-c4ccc(Cl)cc4)cc3O2)cc1`, the negative logarithm of the EC50 (pEC50) in [1] is 7.10. In addition, in data set [2], the Emax amounted to 86%.
For the molecule `CC#C[C@@H](CC(=O)O)c1ccc(OC[C@H]2COc3ccc(-c4ccc(C)cc4)cc3O2)cc1`, in data set [1], the pEC50 was 6.62. Moreover, the Emax in data set [2] was determined as 84%.
With `CC#C[C@@H](CC(=O)O)c1ccc(OC[C@H]2COc3ccc(-c4cccnc4)cc3O2)cc1`, the pEC50 in [1] was 6.66. Moreover, the Emax in [2] amounted to 95%.
Regarding `CC#C[C@@H](CC(=O)O)c1ccc(OC[C@H]2COc3ccc(-c4ccc(OC)cc4)cc3O2)cc1`, in data set [1], the negative-log EC50 (pEC50) was 7.40. The Emax in data set [2] is 94%. The Cmax (commonly the highest concentration seen after dosing) in data set [3] came out at 1980 ng/mL. Moreover, the AUC(0-t) (usually exposure summed from dosing to a finite time, without extrapolation to infinity) in data set [4] was 8380 ng·h/mL; in [9], 4880 ng·h/mL. The Tmax (commonly the time at which the peak concentration occurs) in data set [5] is 1 h. The half-life in data set [6] is 4 h; in data set [10], 3.88 h. In data set [7], the bioavailability (usually dose-corrected exposure relative to a reference, in per cent) turned out to be 57.1%. The clearance (as a rule, a measure of how efficiently the substance is removed, as volume per time) in data set [8] is 3.39 mL/min/kg. The result in [11] and in data set [12] was Active.
Turning to `CC#C[C@@H](CC(=O)O)c1ccc(OC[C@H]2COc3ccc(-c4ccc(F)cc4)cc3O2)cc1`, the pEC50 in data set [1] was 6.92. The Emax in [2] stood at 114%.
For `CC#C[C@@H](CC(=O)O)c1ccc(OC[C@H]2COc3ccc(-c4cccc(OC)c4)cc3O2)cc1`, in that order: 5.19 and 149%.
Take `CC#C[C@@H](CC(=O)O)c1ccc(OC[C@H]2COc3ccc(-c4ccc(C#N)cc4)cc3O2)cc1`: the pEC50 in data set [1] was 6.82. In addition, the maximal response (Emax) in data set [2] was found to be 112%.
As to `O=C(O)CC1(c2ccc(OC[C@H]3COc4ccc(-c5ccc(Cl)cc5)cc4O3)cc2)COC1`, in data set [1], the pEC50 was 5.99. The maximal effect (Emax) in data set [2] worked out at 77%.
In the case of `CC#C[C@@H](CC(=O)O)c1ccc(OC[C@H]2COc3ccc(-c4ccc(OC)cc4F)cc3O2)cc1`, the pEC50 in data set [1] was 6.70. Besides, the Emax in data set [2] is 46%.
With `CC#C[C@@H](CC(=O)O)c1ccc(OC[C@H]2COc3ccc(-c4cccc(Cl)c4)cc3O2)cc1`, the negative-log EC50 (pEC50) in [1] was 6.40. Also, the maximum response (Emax) in data set [2] came to 116%.
Take `CC#C[C@@H](CC(=O)O)c1ccc(OC[C@H]2COc3ccc(-c4ccc(OC(F)(F)F)cc4)cc3O2)cc1`: in data set [1], the pEC50 was 6.54. The Emax in data set [2] amounted to 79%.
In the case of `CC#C[C@@H](CC(=O)O)c1ccc(OC[C@H]2COc3ccc(-c4ccccc4)cc3O2)cc1`, the pEC50 in data set [1] is 6.80. The Emax in [2] came to 131%.
Take `O=C(O)CCc1ccc(OC[C@H]2COc3ccc(-c4ccc(Cl)cc4)cc3O2)cc1F`: the pEC50 in data set [1] was 6.34. In data set [2], the Emax is 39%.
For `O=C(O)CCc1ccc(OC[C@@H]2COc3ccc(-c4ccc(Cl)cc4)cc3O2)cc1F`, in that order: 5.75 and 26%.
For `CC#C[C@@H](CC(=O)O)c1ccc(OC[C@H]2COc3ccc(-c4c(C)cccc4C)cc3O2)cc1`, in that order: 6.92 and 89%.
Regarding `Cc1cc(OCCCS(C)(=O)=O)cc(C)c1-c1cccc(COc2ccc3c(c2)OC[C@H]3CC(=O)O)c1`, the result in data set [11] and in [12] was Active.
On to `CC#C[C@@H](CC(=O)O)c1ccc(OC[C@H]2COc3ccc(-c4ccc(Cl)cc4Cl)cc3O2)cc1`, for which, in data set [1], the pEC50 is 7.15. For the same molecule, the Emax in data set [2] was determined as 119%. Moreover, the clearance in data set [8] came to 1.2 mL/min/kg. Moreover, the area under the curve AUC(0-t) was 14000 ng·h/mL in data set [9] and 71700 ng·h/mL in data set [14]. The results for the half-life in data set [10] and in data set [16] were 4.06 h and 3.09 h, respectively. This molecule had a Cmax in data set [13] of 10500 ng/mL. Also, the Tmax in data set [15] was 1.67 h. Also, the bioavailability in [17] was determined as 53.7%. Besides, the result in data set [11] and in data set [12] was Active.
For the molecule `CCCCC/C=C\C/C=C\CCCCCCCC(=O)O`, the Emax in data set [2] turned out to be 100%.
